Data taken from ChEMBL document CHEMBL1127041, “(Imidazolylphenyl)pyrrol-2-one inhibitors of cardiac cAMP phosphodiesterase” (J Med Chem, 1993).
Active and inactive are the calls of the source. The rule behind the calls is not given here.

Key:
Canis familiaris [1] = experiment: Mean percentage change in heart rate of pentobarbital anesthetized dogs at 1 mg/kg; assay type: functional, Canis lupus familiaris
Outline: (§1)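 Pentobarbital-anesthetized dogs were given the agent intravenously at 1 and 3 mg/kg. Left ventricular dP/dt, heart rate and mean arterial pressure were monitored. Values are mean percent change from control ± SEM, n = 4.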

Canis familiaris [2] = experiment: Mean percentage change in the left ventricular contractility (dP/dt) in pentobarbital anesthetized dogs at 3 mg/kg; assay type: functional, Canis lupus familiaris, Heart left ventricle; outline: as §1
[3] = (§2) Inhibition of cAMP PDE in canine cardiac tissue; parameters: species or system Canis lupus familiaris
Outline: (§3)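 The enzyme was partially purified cAMP phosphodiesterase from canine brain or cardiac tissue. IC50 is the concentration giving 50% inhibition, taken from the mean of three separate dose-response determinations. Near the IC50, inhibition at the test doses ranged by less than ±8%.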

Canis lupus familiaris [4] = species on record: Canis lupus familiaris; experiment: Percentage inhibition of cAMP PDE in canine brain tissue; assay type: tissue-based; conditions: dose or concentration not given here
Canis familiaris [5] = experiment: Mean percentage change in the left ventricular contractility (dP/dt) in pentobarbital anesthetized dogs at 1 mg/kg; assay type: functional, Canis lupus familiaris, Heart left ventricle; outline: as §1
Canis familiaris [6] = experiment: Mean percentage change in heart rate of pentobarbital anesthetized dogs at 3 mg/kg; assay type: functional, Canis lupus familiaris; outline: as §1
Canis familiaris [7] = experiment: Percentage decrease in Mean arterial pressure in pentobarbital anesthetized dogs at 3 mg/kg; assay type: functional, Canis lupus familiaris, Artery; outline: as §1
Mustela putorius furo [8] = species on record: Mustela putorius furo; experiment: In vitro inotropic effect, 20% increase in the force of contraction of isolated ferret papillary muscle strips; assay type: functional; conditions: Muscle tissue
Outline: (§4)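 Isolated ferret papillary muscle in vitro. The read-out is the dose that gives a 20% rise in contractile force over control (EC20). "NR" means this rise was not reached at 100 μM.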

Canis familiaris [9] = experiment: Percentage decrease in Mean arterial pressure in pentobarbital anesthetized dogs at 1 mg/kg; assay type: functional, Canis lupus familiaris, Artery; outline: as §1
Canis lupus familiaris [10] = species on record: Canis lupus familiaris; experiment: Inhibition of cAMP PDE in canine brain; conditions: concentration not given here; outline: as §3
Canis lupus familiaris [11] = species on record: Canis lupus familiaris; experiment: as §2; conditions: concentration not given here; outline: as §3
Mustela putorius furo [12] = species on record: Mustela putorius furo; experiment: In vitro inotropic effect, 20% increase in the force of contraction of isolated ferret papillary muscle strips (Not reached at 100 uM); assay type: functional; conditions: Muscle tissue; outline: as §4
[13] = Inhibition of cAMP PDE from canine brain; parameters: species or system Canis lupus familiaris; outline: as §3
Mustela putorius furo [14] = species on record: Mustela putorius furo; experiment: In vitro inotropic effect, 20% increase in the force of contraction of isolated ferret papillary muscle strips (two EC20 determinations); assay type: functional; conditions: Muscle tissue
Outline: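 Contractile force was measured in isolated ferret papillary muscle in vitro. EC20 is the dose that gives a 20% increase in force. Two separate EC20 determinations were made.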

Canis familiaris [15] = experiment: Mean percentage change in heart rate of pentobarbital anesthetized dogs at 0.3 mg/kg; assay type: functional, Canis lupus familiaris
Outline: (§5)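 Pentobarbital-anesthetized dogs received doses of 0.1 and 0.3 mg/kg. Left ventricular dP/dt, heart rate and mean arterial pressure were monitored. Values are mean percent change from control ± SEM, n = 6.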

Canis familiaris [16] = experiment: Percentage decrease in Mean arterial pressure in pentobarbital anesthetized dogs at 0.3 mg/kg; assay type: functional, Canis lupus familiaris, Artery; outline: as §5
Canis familiaris [17] = experiment: Mean percentage change in the left ventricular contractility (dP/dt) in pentobarbital anesthetized dogs at 0.3 mg/kg; assay type: functional, Canis lupus familiaris, Heart left ventricle; outline: as §5
Canis familiaris [18] = experiment: Percentage decrease in Mean arterial pressure in pentobarbital anesthetized dogs at 0.1 mg/kg; assay type: functional, Canis lupus familiaris, Artery; outline: as §5
Canis familiaris [19] = experiment: Mean percentage change in the left ventricular contractility (dP/dt) in pentobarbital anesthetized dogs at 0.1 mg/kg; assay type: functional, Canis lupus familiaris, Heart left ventricle; outline: as §5
Canis familiaris [20] = experiment: Mean percentage change in heart rate of pentobarbital anesthetized dogs at 0.1 mg/kg; assay type: functional, Canis lupus familiaris; outline: as §5

Row | SMILES | IC50 [3] | inhibition (Canis lupus familiaris [11]) | IC50 [13] | Increase (Canis familiaris [1]) | Increase (Canis familiaris [2]) | inhibition (Canis lupus familiaris [4]) | Increase (Canis familiaris [5]) | Increase (Canis familiaris [6]) | Decrease (Canis familiaris [7]) | EC20 (Mustela putorius furo [8]) | Decrease (Canis familiaris [9]) | also measured
1 | CCC1=C(c2ccc(-n3ccnc3C)cc2)CNC1=O | 39 µM |  |  | 8% | 80% | < 5% | 52% | 22% | 30% | 4.8 µM | 18% | 
2 | CCC1=C(c2ccc(-n3ccnc3)cc2)CNC1=O | 48 µM |  |  | 9% | 44% | 10% | 21% | 21% | 22% | 10.7 µM | 13% | 
3 | COc1ccc(C2CNC(=O)C2)cc1OC1CCCC1 (configuration not stated) [ROLIPRAM] |  | 28% | 0.8 µM |  |  |  |  |  |  |  |  | EC20 (Mustela putorius furo [12]): inactive
4 | Cc1[nH]c(=O)c(C#N)cc1-c1ccncc1 [MILRINONE] | 5.5 µM |  |  |  |  | 34% |  |  |  | 0.5 µM |  | Increase (Canis familiaris [15]): 32%; Decrease (Canis familiaris [16]): 30%; Increase (Canis familiaris [17]): 81%; Decrease (Canis familiaris [18]): 13%; Increase (Canis familiaris [19]): 57%; Increase (Canis familiaris [20]): 19%

More lines, main results first:

Row | IC50 [3] | inhibition (Canis lupus familiaris [11]) | IC50 [13] | SMILES | Increase (Canis familiaris [1]) | Increase (Canis familiaris [2]) | inhibition (Canis lupus familiaris [4]) | Increase (Canis familiaris [5]) | Increase (Canis familiaris [6]) | Decrease (Canis familiaris [7]) | EC20 (Mustela putorius furo [8]) | Decrease (Canis familiaris [9]) | also measured
5 | 25 µM |  |  | CC1=C(c2ccc(-n3ccnc3)cc2)CNC1=O | 7% | 75% | 16% | 40% | 19% | 14% | 2.3 µM | 3% | 
6 |  | 3% |  | COc1ccc(C2CNC(=O)C2)cc1OC (configuration not stated) |  |  |  |  |  |  |  |  | inhibition (Canis lupus familiaris [10]): 36%; EC20 (Mustela putorius furo [12]): Not reached
7 | 26 µM |  | 100 µM | COc1ccc(C2=C(C)C(=O)NC2)cc1OC |  |  |  |  |  |  | 3.8 µM |  | 
8 |  | 46% | 40 µM | COc1ccc(C2=CC(=O)NC2)cc1OC |  |  |  |  |  |  |  |  | EC20 (Mustela putorius furo [14]): 6.5 µM
9 | 30 µM |  |  | CC1=C(c2ccc(-n3ccnc3C)cc2)CNC1=O | 7% | 33% | 10% | 14% | 14% | 10% | 10.2 µM | 6% | 
